According to publication PMC6363533 (Biochemistry, 2018):
Marks after values point to notes of the source that are not given here.

B1: KMM: His-tagged recombinant β-antithrombin double mutant, Lys125 and Arg129 mutated to Met (protein)
chain: HGSPVDICTAKPRDIPMNPMCIYRSPEKKATEDEGSEQKIPEATNRRVWELSKANSRFATTFYQHLADSKNDNDNIFLSPLSISTAFAMTKLGACNDTLQQLMEVFKFDTISEKTSDQIHFFFAMLNCMLYRKAQKSSKLVSANRLFGDKSLTFNETYQDISELVYGAKLQPLDFKENAEQSRAAINKWVSNKTEGRITDVIPSEAINELTVLVLVNTIYFKGLWKSKFSPENTRKELFYKADGESCSASMMYQEGKFRYRRVAEGTQVLELPFKGDDITMVLILPKPEKSLAKVEKELTPEVLQEWLDELEEMMLVVHMPRFRIEDGFSLKEQLQDMGLVDLFSPEKSKLPGIVAEGRDDLYVSDAFHKAFLEVNEEGSEAAASTAVVIAGRSLNPNRVTFKANRPFLVFIREVPLNTIIFMGRVANPCVK
modifications: left off: His6, C-terminal, kept
B2: MMM: His-tagged recombinant β-antithrombin triple mutant, Lys114, Lys125 and Arg129 mutated to Met (protein)
chain: HGSPVDICTAKPRDIPMNPMCIYRSPEKKATEDEGSEQKIPEATNRRVWELSKANSRFATTFYQHLADSKNDNDNIFLSPLSISTAFAMTKLGACNDTLQQLMEVFKFDTISEMTSDQIHFFFAMLNCMLYRKAQKSSKLVSANRLFGDKSLTFNETYQDISELVYGAKLQPLDFKENAEQSRAAINKWVSNKTEGRITDVIPSEAINELTVLVLVNTIYFKGLWKSKFSPENTRKELFYKADGESCSASMMYQEGKFRYRRVAEGTQVLELPFKGDDITMVLILPKPEKSLAKVEKELTPEVLQEWLDELEEMMLVVHMPRFRIEDGFSLKEQLQDMGLVDLFSPEKSKLPGIVAEGRDDLYVSDAFHKAFLEVNEEGSEAAASTAVVIAGRSLNPNRVTFKANRPFLVFIREVPLNTIIFMGRVANPCVK
modifications: left off: His6, C-terminal, kept
B3: MMR: His-tagged recombinant β-antithrombin double mutant, Lys114 and Lys125 mutated to Met (protein)
chain: HGSPVDICTAKPRDIPMNPMCIYRSPEKKATEDEGSEQKIPEATNRRVWELSKANSRFATTFYQHLADSKNDNDNIFLSPLSISTAFAMTKLGACNDTLQQLMEVFKFDTISEMTSDQIHFFFAMLNCRLYRKAQKSSKLVSANRLFGDKSLTFNETYQDISELVYGAKLQPLDFKENAEQSRAAINKWVSNKTEGRITDVIPSEAINELTVLVLVNTIYFKGLWKSKFSPENTRKELFYKADGESCSASMMYQEGKFRYRRVAEGTQVLELPFKGDDITMVLILPKPEKSLAKVEKELTPEVLQEWLDELEEMMLVVHMPRFRIEDGFSLKEQLQDMGLVDLFSPEKSKLPGIVAEGRDDLYVSDAFHKAFLEVNEEGSEAAASTAVVIAGRSLNPNRVTFKANRPFLVFIREVPLNTIIFMGRVANPCVK
modifications: left off: His6, C-terminal, kept
B4: MKM: His-tagged recombinant β-antithrombin double mutant, Lys114 and Arg129 mutated to Met (protein)
chain: HGSPVDICTAKPRDIPMNPMCIYRSPEKKATEDEGSEQKIPEATNRRVWELSKANSRFATTFYQHLADSKNDNDNIFLSPLSISTAFAMTKLGACNDTLQQLMEVFKFDTISEMTSDQIHFFFAKLNCMLYRKAQKSSKLVSANRLFGDKSLTFNETYQDISELVYGAKLQPLDFKENAEQSRAAINKWVSNKTEGRITDVIPSEAINELTVLVLVNTIYFKGLWKSKFSPENTRKELFYKADGESCSASMMYQEGKFRYRRVAEGTQVLELPFKGDDITMVLILPKPEKSLAKVEKELTPEVLQEWLDELEEMMLVVHMPRFRIEDGFSLKEQLQDMGLVDLFSPEKSKLPGIVAEGRDDLYVSDAFHKAFLEVNEEGSEAAASTAVVIAGRSLNPNRVTFKANRPFLVFIREVPLNTIIFMGRVANPCVK
modifications: left off: His6, C-terminal, kept

Experiments:
[1] = target: factor IXa (Homo sapiens, UniProt P00740); type: biochemical; conditions: for k−H FIXa, association rate constant of free antithrombin / k−H FIXa, fractional wild-type value (in parentheses): absence of heparin; for k−H FIXa, association rate constant of free antithrombin / k−H FIXa, fractional wild-type value (in parentheses) / kH FIXa, association rate constant of heparin-complexed antithrombin / kH FIXa, fractional wild-type value (in parentheses): 20 mM MES; for k−H FIXa, association rate constant of free antithrombin / kH FIXa, association rate constant of heparin-complexed antithrombin: 5 mM CaCl2, 0.1 % PEG 8000, pH 6.0, 25°C, ±S.E.; for k−H FIXa, fractional wild-type value (in parentheses) / kH FIXa, fractional wild-type value (in parentheses): 5 mM CaCl2, pH 6.0, 25°C; for kH FIXa, association rate constant of heparin-complexed antithrombin / kH FIXa, fractional wild-type value (in parentheses): natural pentasaccharide complex; for Heparin-activated reactivity with factor IXa, % of wild-type: saturating natural pentasaccharide, MES/Ca2+ pH 6 buffer
[2] = type: binding; conditions: for Kd: read-out: KD,obs, I 0.04, pH 6.0, 25°C, measured directly at I 0.04 or calculated from the ionic strength dependence of KD,obs
Procedure, shortened: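 Recombinant His-tagged antithrombin (~100 nM), expressed in Sf9 and Ni-NTA purified, was titrated with pentasaccharide at 25°C. Binding was followed by tryptophan fluorescence enhancement (ex 280 nm, em 340 nm). Stocks were diluted extensively. Data were fit by quadratic binding equation for KD and stoichiometry.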

[3] = Rapid; type: binding; conditions: for k−2, reverse conformational activation rate constant: possibly overestimated (conformational selection pathway)
[4] = target: factor Xa (Homo sapiens, UniProt P00742); type: biochemical; conditions: for k−H FXa, association rate constant of free antithrombin / k−H FXa, fractional wild-type value (in parentheses) / kH FXa, association rate constant of heparin-complexed antithrombin / kH FXa, fractional wild-type value (in parentheses): 20 mM MES; for k−H FXa, association rate constant of free antithrombin / kH FXa, association rate constant of heparin-complexed antithrombin: 5 mM CaCl2, 0.1 % PEG 8000, pH 6.0, 25°C, ±S.E.; for k−H FXa, fractional wild-type value (in parentheses) / kH FXa, fractional wild-type value (in parentheses): 5 mM CaCl2, pH 6.0, 25°C; for kH FXa, association rate constant of heparin-complexed antithrombin / kH FXa, fractional wild-type value (in parentheses): natural pentasaccharide complex
[5] = natural pentasaccharide, I 0.04, pH 6.0, 25°C, ±S.E.
[6] = natural pentasaccharide, I 0.04, pH 6.0, 25°C, estimated based on factor Xa reactivity enhancements

Chain of factor Xa (P00742 41-179 limits assumed): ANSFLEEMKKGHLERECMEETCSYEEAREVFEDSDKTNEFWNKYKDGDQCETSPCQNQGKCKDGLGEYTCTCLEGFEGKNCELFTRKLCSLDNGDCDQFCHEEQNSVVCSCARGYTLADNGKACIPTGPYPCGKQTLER
Chain of factor Xa (P00742 235-488 limits assumed): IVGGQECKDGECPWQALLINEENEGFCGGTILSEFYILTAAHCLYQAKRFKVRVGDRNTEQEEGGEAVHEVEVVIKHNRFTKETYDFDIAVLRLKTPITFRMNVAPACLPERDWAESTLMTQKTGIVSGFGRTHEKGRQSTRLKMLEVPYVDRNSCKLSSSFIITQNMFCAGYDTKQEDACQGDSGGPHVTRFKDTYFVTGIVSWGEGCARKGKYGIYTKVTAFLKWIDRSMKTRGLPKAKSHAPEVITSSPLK
Chain of factor IXa (P00740 47-191 limits assumed): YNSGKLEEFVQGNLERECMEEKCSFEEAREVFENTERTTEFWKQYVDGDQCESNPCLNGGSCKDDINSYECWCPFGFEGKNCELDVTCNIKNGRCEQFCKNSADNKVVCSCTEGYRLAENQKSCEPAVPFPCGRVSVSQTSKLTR
Chain of factor IXa (P00740 227-461 limits assumed): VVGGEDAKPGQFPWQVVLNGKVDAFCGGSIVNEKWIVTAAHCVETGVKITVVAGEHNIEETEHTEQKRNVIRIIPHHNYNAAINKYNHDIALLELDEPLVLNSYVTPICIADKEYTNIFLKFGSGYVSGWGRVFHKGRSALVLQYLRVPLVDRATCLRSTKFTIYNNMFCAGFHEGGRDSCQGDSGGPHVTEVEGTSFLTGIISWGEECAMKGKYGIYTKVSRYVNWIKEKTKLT

Row | Molecule | k−H FIXa, association rate constant of free antithrombin [1] | k−H FIXa, fractional wild-type value (in parentheses) [1] | kH FIXa, association rate constant of heparin-complexed antithrombin [1] | kH FIXa, fractional wild-type value (in parentheses) [1] | Heparin pentasaccharide binding stoichiometry [2] | Kd ([2]; natural pentasaccharide) [µM] | Limiting rate constant at heparin saturation (k+2 + k−2) ([3]; natural pentasaccharide, I 0.04, pH 6, 25°C) [s⁻¹] | 1/K2 ([3]; natural pentasaccharide, I 0.04, pH 6.0, 25°C, 1/K2 = (K1/KD,obs) − 1) | k+2, forward conformational activation rate constant [3, 5] [s⁻¹] | k−2, reverse conformational activation rate constant [3, 5] | k−2, reverse conformational activation rate constant ([3]; natural pentasaccharide, I 0.04, pH 6.0, 25°C, ±S.E., listed as Lys125/Arg129) | k−H FXa, association rate constant of free antithrombin ([4]; absence of heparin) | k−H FXa, fractional wild-type value (in parentheses) ([4]; absence of heparin) | Enhancement of basal reactivities with both factors Xa and IXa ([4]; absence of heparin, relative to wild-type, range covers factor Xa and factor IXa) | kH FXa, association rate constant of heparin-complexed antithrombin [4] | kH FXa, fractional wild-type value (in parentheses) [4] | Heparin-activated reactivity with factor IXa, % of wild-type [1] [%] | Loss of nonionic binding energy relative to wild-type ([2]; natural pentasaccharide) [%] | 1/K2 [3, 6] | Observed rate constant kobs of pentasaccharide binding, no saturable increase ([3]; over the range 0.5–20 μM heparin, I 0.04, pH 6, 25°C)
1 | B1 | 1.5±0.2 × 10^2 M^−1s^−1 | 2.8 | 3.6±0.2 × 10^3 M^−1s^−1 | 0.36 | ~0.5 mole heparin/mole antithrombin | 0.07 | 550 to 690 | ~400^c | 690 ± 240 | 74±7^c s^−1 | ~ 70 s^−1 | 2.0±0.1 ×10^3 M^−1s^−1 | 3.5 | 2.8–3.5 fold | 5.6±0.4 ×10^4 M^−1s^−1 | 0.73 |  |  |  | 
2 | B2 | 2.3±0.2 × 10^1 M^−1s^−1 | 0.43 |  | 0.003 |  |  |  |  |  |  |  |  |  |  |  | 0.04 | 0.3 | 60 |  | 
3 | B3 |  |  | 3.0±0.1 × 10^2 M^−1s^−1 | 0.03 |  | 45 |  |  |  |  |  |  |  |  | 2.3±0.3 ×10^4 M^−1s^−1 | 0.30 | 3 |  | ~0.5^d | 
4 | B4 | 1.3±0.2×10^1 M^−1s^−1 | 0.24 | 2.1±0.1 × 10^3 M^−1s^−1 | 0.21 |  | 18 |  |  |  |  |  | 3.5±0.5 ×10^2 M^−1s^−1 | 0.61 |  | 8.5±0.4 ×10^4 M^−1s^−1 | 1.1 |  |  | ~10^d | ~ 60 s^−1
